Laboratory results: ChEMBL document CHEMBL1150223, “Neuroprotective constituents from Hedyotis diffusa” (2001)

How the values were obtained:
Format in all cases: functional
Settings in all cases: read-out: Activity
[1] = Neuroprotective activity against glutamate-stimulated rat cortical cells assessed as cell viability at 0.1 uM after 1 hr by LDH assay relative to control
In short: (§1)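 Mixed cortical cultures from 17- to 19-day fetal Sprague-Dawley rats, grown 2 weeks in DMEM/10% FCS, with 5-fluorodeoxyuridine 50 µM from day 3. Cells were washed, given sample in DMSO (0.1% final) for 1 h, then 50 µM glutamate plus sample for 24 h. Medium LDH was read at 450 nm. Viability is relative to glutamate-only and vehicle control; mean ± SEM, three experiments.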

[2] = Neuroprotective activity against glutamate-stimulated rat cortical cells assessed as cell viability at 1 uM after 1 hr by LDH assay relative to control; in short: as §1
[3] = Neuroprotective activity against glutamate-stimulated rat cortical cells assessed as cell viability at 10 uM after 1 hr by LDH assay relative to control; in short: as §1

Structure (SMILES)	viability at 0.1 µM [1]	viability at 1 µM [2]	viability at 10 µM [3]
COC(=O)C1=CO[C@@H](O[C@@H]2O[C@H](CO)[C@@H](O)[C@H](O)[C@H]2O)[C@@H]2C(CO)=C[C@@H](OC(=O)/C=C/c3ccc(OC)cc3)[C@H]12	65.4%	71.8%	52.8%
O=c1c(O[C@@H]2O[C@H](CO)[C@H](O)[C@H](O)[C@H]2O[C@@H]2O[C@H](CO)[C@@H](O)[C@H](O)[C@H]2O)c(-c2ccc(O)c(O)c2)oc2cc(O)cc(O)c12	48.2%	66%	54%
COC(=O)C1=CO[C@@H](O[C@@H]2O[C@H](CO)[C@@H](O)[C@H](O)[C@H]2O)[C@@H]2C(CO)=C[C@@H](OC(=O)/C=C\c3ccc(O)cc3)[C@H]12	6.9%	25.7%	6.3%
O=c1c(O[C@@H]2O[C@H](CO)[C@H](O)[C@H](O)[C@H]2O[C@@H]2O[C@H](CO)[C@@H](O)[C@H](O)[C@H]2O)c(-c2ccc(O)cc2)oc2cc(O)cc(O)c12	4.6%	27%	25.2%
COc1cc(/C=C/C(=O)OC[C@H]2O[C@@H](O[C@H]3[C@H](Oc4c(-c5ccc(O)c(O)c5)oc5cc(O)cc(O)c5c4=O)O[C@H](CO)[C@H](O)[C@@H]3O)[C@H](O)[C@@H](O)[C@@H]2O)ccc1O	62.7%	72.9%	75%
COC(=O)C1=CO[C@@H](O[C@@H]2O[C@H](CO)[C@@H](O)[C@H](O)[C@H]2O)[C@@H]2C(CO)=C[C@@H](OC(=O)/C=C\c3ccc(OC)cc3)[C@H]12	28.8%	54.6%	23.7%
COc1cc(/C=C/C(=O)OC[C@H]2O[C@@H](O[C@H]3[C@H](Oc4c(-c5ccc(O)c(O)c5)oc5cc(O)cc(O)c5c4=O)O[C@H](CO)[C@@H](O)[C@@H]3O)[C@H](O)[C@@H](O)[C@@H]2O)ccc1O	62.9%	71.5%	73.7%
COc1cc(/C=C/C(=O)OC[C@H]2O[C@@H](O[C@H]3[C@H](Oc4c(-c5ccc(O)cc5)oc5cc(O)cc(O)c5c4=O)O[C@H](CO)[C@H](O)[C@@H]3O)[C@H](O)[C@@H](O)[C@@H]2O)ccc1O	25.2%	66.9%	25.2%
COC(=O)C1=CO[C@@H](O[C@@H]2O[C@H](CO)[C@@H](O)[C@H](O)[C@H]2O)[C@@H]2C(CO)=C[C@@H](OC(=O)/C=C/c3ccc(O)cc3)[C@H]12	14.5%	62.2%	26.8%
